Assay results published in article PMC9075022 (Research in Pharmaceutical Sciences, 2022).
≈ marks a conversion by molar mass, not a printed value. Like-named read-outs stand apart in the source and are kept apart here.

Experiments:
formation of β-hematin = test: In vitro β-hematin inhibition assay; type: biochemical; settings: 200 μg/mL, 60 °C, 24 h; positive if more than 90%
Method in brief: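 Heme detoxification (ITHD) assay. Hemin chloride was dissolved in DMSO and diluted to 60 μg/mL in 1 M acetate buffer pH 4.5. Tween 20 stock was 0.012 g/L; compound was dissolved in DMSO. Hemin, sample and Tween were mixed 9:9:2 in triplicate, final 200 μg/mL. Controls: hemin-free matrix blanks, DMSO negative, chloroquine phosphate positive. Incubated 60 °C, 24 h; mixed and absorbance read at 405 nm.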

PC12 cell line = test: In vitro antiproliferative MTT assay, PC12; type: cell-based, rat; settings: 48 h
Method in brief: (§1)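 PC12 (rat pheochromocytoma) or fibroblast cells at 5000/well in DMEM with 10% heat-inactivated FBS, penicillin 100 U/mL and streptomycin 100 μg/mL, grown 24 h. At 80% confluence, test compound or docetaxel/cisplatin controls were added at 1–360 μg/mL for 48 h. MTT (5 mg/mL in PBS pH 7.4) added for 3–4 h; formazan dissolved in DMSO, read at 570 nm. Triplicate; IC50 calculated.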

fibroblast cell line = test: In vitro antiproliferative MTT assay, fibroblast; type: cell-based; settings: 48 h
Method in brief: as §1

PC12 cells = test: Cellular uptake by fluorescent microscopy; type: cell-based, rat; settings: 100 μg/mL, 24 h incubation, 37 °C
Method in brief: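 PC12 cells at 5 × 10^4 cells/well in DMEM with 10% FBS and antibiotics, kept at 37 °C in 5% CO2. Exposed to test compound at 37 °C for 24 h. Washed three times with cold PBS, then 3 min in sterile distilled water. Intrinsic compound fluorescence imaged without staining by fluorescence microscopy (bright field, DAPI, GFP channels), compared with untreated cells.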

P. falciparum = settings: cited from earlier work

SMILES: Cc1c(OCc2ccccc2)c(=O)ccn1CCCOC(=O)c1ccc(Cl)cc1Cl [7a, 3-(3-(benzyloxy)-2-methyl-4-oxopyridin-1(4H)-yl) propyl 2,4-dichlorobenzoate]
- Heme inhibition (%) (formation of β-hematin): 39%
- IC50 against PC12 (PC12 cell line): 37 µg/mL (≈ 82.9 µM)
- IC50 on fibroblast cell line (fibroblast cell line): 44 µg/mL (≈ 98.6 µM)
- cellular uptake (fluorescent emission) (PC12 cells): cellular uptake potential

SMILES: Cc1occc(=O)c1O [Maltol]
- inhibition of growth of P. falciparum compared to control (P. falciparum; 0.01 mM): about 15%
- inhibition of growth of P. falciparum compared to control (P. falciparum; 0.10 mM): ~50%

SMILES: Cc1c(OCc2ccccc2)c(=O)ccn1CCCO [alcoholic precursor, 3-(benzyloxy) -1-(3-hydroxypropyl) -2-methylpyridin-4(1H)-one]
- toxicity against PC12 in words (PC12 cell line; 1-360 μg/mL): didn’t display remarkable toxicity in defined concentrations

SMILES: N.N.[Cl][Pt][Cl] [cisplatin, reference compound]
- IC50 against PC12 (PC12 cell line): 8 µg/mL
